In ChEMBL document CHEMBL1649083, “Discovery of novel inhibitors of the NorA multidrug transporter of Staphylococcus aureus” (2011):

Biological target: T1, Quinolone resistance protein NorA (Staphylococcus aureus) (UniProt P0A0J7)
T1 sequence (whole entry): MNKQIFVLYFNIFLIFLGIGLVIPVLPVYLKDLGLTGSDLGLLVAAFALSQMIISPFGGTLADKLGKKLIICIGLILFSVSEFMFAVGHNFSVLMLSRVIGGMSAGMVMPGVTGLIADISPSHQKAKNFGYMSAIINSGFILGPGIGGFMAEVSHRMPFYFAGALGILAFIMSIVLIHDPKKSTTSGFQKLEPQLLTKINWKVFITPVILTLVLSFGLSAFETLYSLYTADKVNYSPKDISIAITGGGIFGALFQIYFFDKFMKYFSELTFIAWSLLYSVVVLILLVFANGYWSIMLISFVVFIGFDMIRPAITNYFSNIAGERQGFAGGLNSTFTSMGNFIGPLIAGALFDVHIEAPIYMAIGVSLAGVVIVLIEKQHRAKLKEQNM
Assay: Inhibition of NorA in Staphylococcus aureus 1199B assessed as reduction in ethidium bromide efflux at 50 uM by fluorimetry after 5 mins
In short: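 S. aureus SA-1199B (NorA overexpressing via promoter up-mutation; GrlA A116E), EtBr-loaded cells. EtBr loss measured fluorometrically over a 5 min time course, in duplicate, as mean total efflux. Percent reduction calculated versus efflux without compound. Test compound at 50 μM; increasing concentrations were also run for dose-response profiles.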

| inhibition [%] | Compound |
| --- | --- |
| > 88 | CSc1ccc2c(c1)N(CCC1CCCCN1C)c1ccccc1S2 (stereo unspecified) |
| 18.3 | COc1cc(/C=C2\S/C(=N\c3ccccc3)N(c3ccccc3)C2=O)cc(Cl)c1OCC(N)=O |
| 82 | OCCN1CCN(CC/C=C2/c3ccccc3Sc3ccc(C(F)(F)F)cc32)CC1 |
| 10.6 | COCCN1C(=O)/C(=C/c2ccc(O[C@@H](C)C(=O)O)c(OC)c2)S/C1=N\c1ccccc1 |
| 0 | Cc1ccc([C@H]2C(C#N)=C(N)Oc3cc(C)oc(=O)c32)o1 |
| 0 | NS(=O)(=O)c1ccc(NC2=NC(=O)C(CC(=O)O)S2)cc1 (stereo unspecified) |
| 50.5 | CCOC(=O)c1cn(C2CC2)c2c(C)c(N3CCC4=C(C3)C(=O)C(C)CS4)c(N)cc2c1=O (stereo unspecified) |
| 10.8 | CCOc1ccc(-c2cc(=O)c3ccccc3n2C)cc1 |
| 1.7 | CCN(CC)CCOc1ccc(-c2cc(=O)c3ccccc3n2C)cc1 |
| 0 | CCOC(=O)Nc1ccc2c(c1)N(C(=O)CCN1CCN(CCO)CC1)c1ccccc1CC2 |
| 86.9 | CCOC(=O)c1cn(C2CC2)c2cc(N3CCC4=C(C3)/C(=N/OC)C(C)CS4)c(F)cc2c1=O (stereo unspecified) |
| 32.4 | CCCOc1ccc(-c2cc(=O)c3ccccc3o2)cc1 |
| 47.3 | CCOC(=O)c1cn(C2CC2)c2c(C)c(N3CCC4=C(C3)C(O)CCS4)c(N)cc2c1=O (stereo unspecified) |
| 14.8 | CCOc1ccc(C2C(C(=O)Nc3cccnc3)=C(C)Nc3nc(CCCO)nn32)cc1OC (stereo unspecified) |
| 65.6 | CCN(CC)CCOc1cc(-c2ccc(OCCN3CCCCC3)cc2)nc2ccccc12 |
| 0 | Cc1ccc(S(=O)(=O)Nc2ccc3c(c2)ncn3-c2ccccc2)cc1 |
| 4.4 | CN(C)CCOc1ccc(-c2cc(=O)c3ccccc3n2C)cc1 |
| 26.3 | CCOC(=O)c1cn(C2CC2)c2cc(N3CCC4=C(C3)C(O)CCS4)c(N)cc2c1=O (stereo unspecified) |
| 19.7 | CCOC(=O)c1cn(C2CC2)c2cc(N3CCC4=C(C3)/C(=N/OC)C(C)CS4)c(N)cc2c1=O (stereo unspecified) |
| 19.8 | Cn1c(-c2ccc(OCCN3CCCCC3)cc2)cc(=O)c2ccccc21 |
| 41.3 | N#Cc1c(SCc2ccc(Cl)nc2)nc2c(c1C(F)(F)F)CCCC2 |

| inhibition [%] | Compound |
| --- | --- |
| 22.5 | CCOC(=O)c1cn(C2CC2)c2cc(N3CCC4=C(C3)/C(=N/O)C(C)CS4)c(F)cc2c1=O (stereo unspecified) |
| 4.9 | CCOc1cc(C2C(C#N)=C(N)Oc3[nH]nc(C)c32)ccc1OCc1cccc(F)c1 (single isomer, unassigned) |
| 31.4 | C[C@H](O)c1cccc(NC(=O)CC(c2ccccc2)c2ccccc2)c1 |
| > 78 | CN1CCN(CCCN2c3ccccc3Sc3ccc(Cl)cc32)CC1 |
| 9.4 | COc1cc2c(=O)cc(-c3ccccc3)n(C)c2cc1OC |
| 50 | COc1ccc(OC[C@@H]2CN(C)CC[C@H]2c2ccccc2)cc1 (relative stereo) |
| 75.1 | CCCOc1ccc(-c2cc(=O)c3ccccc3n2CCN2CCCCC2)cc1 |
| 20.9 | CN1C(=O)S/C(=C/c2ccc(-c3cc(C(=O)O)ccc3Cl)o2)C1=O |
| 0 | Cn1c(-c2ccc(O)cc2)cc(=O)c2cc(O)c(O)cc21 |
| 0.6 | Cc1ccc(N(CC(=O)Nc2ccc(C(N)=O)cc2)S(=O)(=O)c2ccccc2)cc1C |
| 48.6 | CCOC(=O)CCCSc1nc2c(c(C(F)(F)F)c1C#N)CC(C)CC2 (stereo unspecified) |
| 3.1 | CC(C)N1C(=O)S/C(=C/c2cc(Br)ccc2OCc2ccc(C(=O)O)cc2)C1=O |
| 6.3 | CCCOc1ccc(-c2cc(=O)c3ccccc3s2)cc1 |
| 63.5 | CCOC(=O)c1cn(C2CC2)c2cc(N3CCC4=C(C3)C(=O)C(C)CS4)c(N)cc2c1=O (stereo unspecified) |
| 32.6 | COc1cc(/C=C2\S/C(=N\c3ccccc3)N([C@@H]3CCCC[C@@H]3C)C2=O)ccc1OCC(=O)O |
| 93.4 | CCCOc1ccc(-c2cc(OCCN(CC)CC)c3ccccc3n2)cc1 |
| 19.1 | CCc1c(O)nc(SCC(=O)Nc2nc3ccccc3s2)[nH]c1=O |
| 0 | Fc1ccc(C2=Nc3ccccc3SC2)cc1 |
| 30 | COc1ccccc1CNCc1cccc(C(F)(F)F)c1 |
| 72 | OCCN1CCN(CC/C=C2\c3ccccc3Sc3ccc(C(F)(F)F)cc32)CC1 |
